Measurements from ChEMBL document CHEMBL4813970, “Design, synthesis and evaluation of novel dimethylamino chalcone-O-alkylamines derivatives as potential multifunctional agents against Alzheimer's disease” (Eur J Med Chem, 2021).

Legend:
[1] = target: T1, Amyloid-beta precursor protein (Homo sapiens, UniProt P05067); assay: Disaggregation of self-induced amyloid beta (1 to 42) (unknown origin) at 25 uM measured by Thioflavin T based fluorometric assay relative to control
[2] = target: T1, Amyloid-beta precursor protein; assay: Inhibition of self-induced amyloid beta (1 to 42) (unknown origin) aggregation by T-fluorescence assay relative to control
In short: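 IC50 by ThT fluorescence (excitation 446 nm, emission 490 nm). Computed only where inhibition of self-induced Aβ1-42 aggregation at 25 μM exceeded 90%. Triplicate; mean of three independent experiments.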

[3] = Antioxidant activity of compound assessed as trolox equivalent antioxidant capacity by ORAC-FL assay; format: functional
Acetylcholinesterase [4] = target: T2, Acetylcholinesterase (Rattus norvegicus, UniProt P37136); assay: Inhibition of rat cortex homogenate acetylcholinesterase by Ellman's method
T2 sequence (P37136 whole entry): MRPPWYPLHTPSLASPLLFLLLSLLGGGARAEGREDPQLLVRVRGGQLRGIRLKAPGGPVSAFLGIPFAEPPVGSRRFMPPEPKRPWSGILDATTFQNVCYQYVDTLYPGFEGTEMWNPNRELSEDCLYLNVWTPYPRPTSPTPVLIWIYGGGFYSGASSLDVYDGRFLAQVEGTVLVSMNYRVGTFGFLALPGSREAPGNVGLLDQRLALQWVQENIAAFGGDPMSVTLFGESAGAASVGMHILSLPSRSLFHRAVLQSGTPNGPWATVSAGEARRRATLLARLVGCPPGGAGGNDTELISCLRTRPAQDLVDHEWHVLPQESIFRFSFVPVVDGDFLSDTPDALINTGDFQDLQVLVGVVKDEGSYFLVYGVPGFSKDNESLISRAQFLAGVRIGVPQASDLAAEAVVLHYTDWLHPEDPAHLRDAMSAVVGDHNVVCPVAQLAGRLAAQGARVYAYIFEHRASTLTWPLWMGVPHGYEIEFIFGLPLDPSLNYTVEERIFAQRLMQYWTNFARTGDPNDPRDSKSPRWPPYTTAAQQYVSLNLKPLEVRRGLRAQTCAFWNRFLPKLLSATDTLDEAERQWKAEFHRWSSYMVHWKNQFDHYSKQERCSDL

Butyrylcholinesterase = Butyrylcholinesterase (Rattus norvegicus, UniProt Q9JKC1); assay: Inhibition of rat serum BuChE by Ellman's method
Acetylcholinesterase [5] = target: Acetylcholinesterase (Electrophorus electricus, UniProt O42275); assay: Inhibition of electric eel AChE using acetylthiocholine iodide as substrate by Ellman's method
[6] = target: T1, Amyloid-beta precursor protein; assay: Inhibition of Cu2+ induced amyloid beta (1 to 42 residues) (unknown origin) aggregation at 25 uM by thioflavin-T fluorescence method relative to control
[7] = target: T1, Amyloid-beta precursor protein; assay: Disaggregation of Cu2+ induced amyloid beta (1 to 42 residues) (unknown origin) aggregation at 25 uM by thioflavin-T fluorescence method relative to control
[8] = target: T3, Amine oxidase [flavin-containing] B (Homo sapiens, UniProt P27338); assay: Inhibition of human recombinant MAO-B by multimode plate reader assay
T3 sequence (P27338 whole entry): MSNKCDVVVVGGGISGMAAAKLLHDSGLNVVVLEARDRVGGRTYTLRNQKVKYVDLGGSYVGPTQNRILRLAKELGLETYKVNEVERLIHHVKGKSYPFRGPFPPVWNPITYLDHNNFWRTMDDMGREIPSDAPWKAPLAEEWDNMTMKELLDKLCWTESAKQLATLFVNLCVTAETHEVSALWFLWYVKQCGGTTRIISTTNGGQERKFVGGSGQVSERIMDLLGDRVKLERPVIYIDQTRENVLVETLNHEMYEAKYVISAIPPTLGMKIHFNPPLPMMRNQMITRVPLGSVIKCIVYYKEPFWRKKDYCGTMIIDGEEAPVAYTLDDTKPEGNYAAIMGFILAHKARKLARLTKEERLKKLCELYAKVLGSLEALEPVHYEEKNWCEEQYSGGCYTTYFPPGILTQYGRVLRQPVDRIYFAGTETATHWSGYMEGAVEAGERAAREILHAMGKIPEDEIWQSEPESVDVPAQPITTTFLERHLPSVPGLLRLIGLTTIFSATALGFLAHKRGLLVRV

[9] = target: T4, Amine oxidase [flavin-containing] A (Homo sapiens, UniProt P21397); assay: Inhibition of human recombinant MAO-A by multimode plate reader assay
T4 sequence (P21397 whole entry): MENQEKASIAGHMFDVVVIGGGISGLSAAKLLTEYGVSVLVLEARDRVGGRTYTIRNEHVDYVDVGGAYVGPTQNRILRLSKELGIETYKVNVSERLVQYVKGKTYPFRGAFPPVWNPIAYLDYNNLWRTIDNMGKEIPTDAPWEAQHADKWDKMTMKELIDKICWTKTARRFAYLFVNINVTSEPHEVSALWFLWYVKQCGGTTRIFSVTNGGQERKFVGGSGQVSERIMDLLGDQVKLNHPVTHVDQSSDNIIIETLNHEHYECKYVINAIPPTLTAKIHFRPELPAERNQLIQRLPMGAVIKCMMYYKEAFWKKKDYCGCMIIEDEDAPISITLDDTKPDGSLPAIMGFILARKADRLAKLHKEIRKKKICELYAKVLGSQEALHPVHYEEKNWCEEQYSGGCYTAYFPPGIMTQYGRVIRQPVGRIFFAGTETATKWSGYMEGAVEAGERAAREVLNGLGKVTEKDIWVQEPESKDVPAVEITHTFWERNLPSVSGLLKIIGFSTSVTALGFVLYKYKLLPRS

Homo sapiens = organism: Homo sapiens; assay: Selectivity index, ratio of IC50 for recombinant human MAO-A to IC50 for recombinant human MAO-B
In short: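 Selectivity index taken as IC50(hMAO-A)/IC50(hMAO-B). IC50 values are mean ± SEM from three experiments.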

[10] = target: T1, Amyloid-beta precursor protein; assay: Inhibition of self-induced amyloid beta (1 to 42) (unknown origin) aggregation at 25 uM by T-fluorescence assay relative to control
In short: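 Self-induced Aβ1-42 aggregation measured by ThT fluorescence, excitation 446 nm and emission 490 nm. Compound and Aβ1-42 each at 25 μM. Run in triplicate. Values are mean of three independent experiments.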

Sequence of Acetylcholinesterase (Electrophorus electricus, UniProt O42275) (O42275 whole entry, the tested form may be a part): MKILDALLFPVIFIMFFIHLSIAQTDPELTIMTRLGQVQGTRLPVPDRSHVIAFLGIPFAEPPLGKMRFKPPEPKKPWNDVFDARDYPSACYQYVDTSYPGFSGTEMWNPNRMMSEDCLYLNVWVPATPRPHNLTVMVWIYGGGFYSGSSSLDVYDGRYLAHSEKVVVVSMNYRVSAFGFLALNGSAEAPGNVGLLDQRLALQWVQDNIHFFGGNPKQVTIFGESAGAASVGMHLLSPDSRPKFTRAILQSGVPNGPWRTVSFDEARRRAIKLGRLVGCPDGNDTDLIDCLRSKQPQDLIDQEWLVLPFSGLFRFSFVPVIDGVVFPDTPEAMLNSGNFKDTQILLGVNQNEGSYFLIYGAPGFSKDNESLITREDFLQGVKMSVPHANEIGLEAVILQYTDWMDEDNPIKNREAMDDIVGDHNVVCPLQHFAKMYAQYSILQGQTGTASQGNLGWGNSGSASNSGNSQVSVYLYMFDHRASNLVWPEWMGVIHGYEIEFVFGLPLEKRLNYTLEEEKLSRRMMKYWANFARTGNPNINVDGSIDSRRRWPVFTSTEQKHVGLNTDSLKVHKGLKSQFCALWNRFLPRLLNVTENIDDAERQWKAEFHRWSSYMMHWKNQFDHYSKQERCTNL
Sequence of Butyrylcholinesterase (Q9JKC1 whole entry): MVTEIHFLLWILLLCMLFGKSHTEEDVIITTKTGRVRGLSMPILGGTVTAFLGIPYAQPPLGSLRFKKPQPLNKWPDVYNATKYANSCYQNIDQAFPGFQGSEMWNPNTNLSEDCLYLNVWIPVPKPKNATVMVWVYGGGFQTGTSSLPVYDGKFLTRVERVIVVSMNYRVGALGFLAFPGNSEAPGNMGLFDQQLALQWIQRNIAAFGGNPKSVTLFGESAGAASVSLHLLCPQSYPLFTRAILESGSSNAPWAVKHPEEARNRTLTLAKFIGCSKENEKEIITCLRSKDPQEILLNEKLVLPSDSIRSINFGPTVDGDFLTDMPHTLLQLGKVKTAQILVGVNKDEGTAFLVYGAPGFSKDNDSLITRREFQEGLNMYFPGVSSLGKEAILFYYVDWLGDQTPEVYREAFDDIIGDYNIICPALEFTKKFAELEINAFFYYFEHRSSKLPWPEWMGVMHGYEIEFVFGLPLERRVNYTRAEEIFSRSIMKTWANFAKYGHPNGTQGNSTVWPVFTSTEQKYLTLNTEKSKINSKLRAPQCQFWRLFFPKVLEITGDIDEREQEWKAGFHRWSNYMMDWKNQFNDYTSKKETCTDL
T1 sequence (P05067 whole entry): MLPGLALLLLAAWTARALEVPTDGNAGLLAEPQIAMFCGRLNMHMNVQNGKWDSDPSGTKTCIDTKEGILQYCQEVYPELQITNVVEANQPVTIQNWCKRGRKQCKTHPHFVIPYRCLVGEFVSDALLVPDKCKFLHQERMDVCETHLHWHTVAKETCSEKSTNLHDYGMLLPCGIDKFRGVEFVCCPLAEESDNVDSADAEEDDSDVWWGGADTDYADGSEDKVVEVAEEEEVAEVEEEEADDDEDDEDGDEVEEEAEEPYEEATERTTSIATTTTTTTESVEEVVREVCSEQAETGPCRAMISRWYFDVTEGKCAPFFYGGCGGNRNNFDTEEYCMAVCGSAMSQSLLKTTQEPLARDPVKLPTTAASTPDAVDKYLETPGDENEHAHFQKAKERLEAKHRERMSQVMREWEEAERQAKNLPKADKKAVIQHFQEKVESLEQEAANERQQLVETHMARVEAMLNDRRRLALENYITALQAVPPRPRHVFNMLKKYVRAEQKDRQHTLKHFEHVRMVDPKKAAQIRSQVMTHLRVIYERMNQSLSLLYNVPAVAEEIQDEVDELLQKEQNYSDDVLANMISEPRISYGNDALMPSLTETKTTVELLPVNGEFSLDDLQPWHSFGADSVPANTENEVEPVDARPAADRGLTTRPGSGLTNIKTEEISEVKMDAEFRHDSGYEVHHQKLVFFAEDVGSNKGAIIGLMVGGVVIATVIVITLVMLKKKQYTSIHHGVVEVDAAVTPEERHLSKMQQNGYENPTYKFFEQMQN

Row | SMILES | Activity [1] [%] | IC50 ([2]; read-out: IC50) [µM] | Activity [3] | IC50 (Acetylcholinesterase [4]) [µM] | IC50 (Butyrylcholinesterase) [µM] | IC50 (Acetylcholinesterase [5]) [µM] | inhibition [6] [%] | Activity [7] [%] | IC50 [8] [µM] | IC50 [9] [µM] | Selectivity Index (Homo sapiens) | inhibition [10] [%] | IC50 [2]
1 | CCN(CCCCOc1ccc(C(=O)/C=C/c2ccc(N(C)C)cc2)c(O)c1)Cc1ccccc1 | 97.2 | 3.78 | 1.5 | 1.39 | 202 | 4.3 | 93.9 | 82.1 | 8.9 | 77.3 | 8.7 | – | –
2 | CCN(CCCOc1ccc(C(=O)/C=C/c2ccccc2)c(O)c1)Cc1ccccc1N(C)C | – | – | 1.3 | 0.31 | > 500 | 2 | – | – | 0.8 | 67.8 | 84.4 | 23 | –
3 | CCN(CCCCOc1ccc(/C=C/C(=O)c2ccc(N(C)C)cc2O)cc1)Cc1ccccc1N(C)C | – | – | 1.5 | – | > 500 | 3.02 | – | – | 4.3 | 12.3 | 2.9 | 75.8 | –
4 | CCN(CCCCOc1ccc(C(=O)/C=C/c2ccc(N(C)C)cc2)c(O)c1)Cc1ccc(N(C)C)cc1 | 91.6 | 2.1 | 1.5 | 1.35 | 68.9 | 1.96 | 91.7 | 78.8 | 2.4 | 17.2 | 7.2 | – | –
5 | COc1cc2c(cc1OC)C(=O)C(CC1CCN(Cc3ccccc3)CC1)C2 (configuration not stated) [DONEPEZIL] | – | – | – | – | – | – | – | – | – | – | – | – | Not Active
6 | COc1ccc(/C=C/C(=O)c2ccc(N(C)C)cc2O)cc1 | – | – | 1.5 | > 500 | > 500 | > 500 | – | – | 13.3 | 42.5 | 3.2 | 36.1 | –
7 | COc1ccc(C(=O)/C=C/c2ccc(N(C)C)cc2)c(O)c1 | – | – | 1.2 | > 500 | > 500 | > 500 | – | – | 0.21 | 7.62 | 36.3 | 59.7 | –
8 | CCN(CCCCCCOc1ccc(C(=O)/C=C/c2ccc(N(C)C)cc2)c(O)c1)Cc1ccccc1N(C)C | 87.9 | 1.03 | 2 | 0.31 | 422 | 2.44 | 96.5 | 83.4 | 2.1 | 37.8 | 18 | – | –
9 | CCN(CCCCOc1ccc(C(=O)/C=C/c2ccc(N(C)C)cc2)c(O)c1)Cc1ccccc1OC | 99.7 | 1.48 | 1.4 | 0.65 | > 500 | 4.12 | 91.9 | 73 | 1.1 | 27.5 | 25 | – | –
10 | CCN(CCCCCCOc1ccc(C(=O)/C=C/c2ccc(N(C)C)cc2)c(O)c1)Cc1ccc(N(C)C)cc1 | 95 | 1.38 | 1.4 | 1.37 | > 500 | 7.95 | 95.6 | 84.4 | 2.3 | 53.6 | 23.3 | – | –
11 | CCN(CCCCOc1ccc(/C=C/C(=O)c2ccc(N(C)C)cc2O)cc1)Cc1ccccc1OC | – | – | 1.6 | 0.71 | > 500 | 1.63 | – | – | 4.6 | 9.2 | 2 | 70.1 | –
12 | CCN(CC)CCCOc1ccc(C(=O)/C=C/c2ccc(N(C)C)cc2)c(O)c1 | – | – | 1.2 | 2.25 | > 500 | 1.35 | – | – | 4.1 | 47.1 | 11.5 | 64.1 | –
13 | CCN(CCCOc1ccc(C(=O)/C=C/c2ccc(N(C)C)cc2)c(O)c1)Cc1ccccc1N(C)C | 96.6 | 1.27 | 2.1 | 0.21 | 339 | 1.59 | 94.8 | 89.5 | 3.2 | 23.6 | 7.4 | – | –
14 | CCN(CCCOc1ccc(C(=O)/C=C/c2ccc(N(C)C)cc2)c(O)c1)Cc1ccccc1 | 97.5 | 1.68 | 1.6 | 1.44 | > 500 | 5.06 | 91.9 | 73.8 | 13.1 | 82.6 | 6.3 | – | –
15 | CN(C)c1ccc(/C=C/C(=O)c2ccc(N(C)C)cc2O)cc1 | – | – | 1.7 | > 500 | > 500 | > 500 | – | – | 12.1 | 47.9 | 4 | 64.3 | –
16 | CCN(CCCCCCOc1ccc(C(=O)/C=C/c2ccc(N(C)C)cc2)c(O)c1)Cc1ccccc1 | 84.4 | 3.17 | 1.4 | 4 | > 500 | 3.59 | 91 | 88.3 | 2.1 | 31.6 | 15 | – | –
17 | CCN(CCCCCCOc1ccc(C(=O)/C=C/c2ccc(N(C)C)cc2)c(O)c1)Cc1ccccc1OC | 92.6 | 1.49 | 1.4 | 0.56 | > 500 | 5.17 | 93.2 | 85.6 | 0.7 | 54.3 | 77.6 | – | –
18 | CCN(CCCOc1ccc(C(=O)/C=C/c2ccc(N(C)C)cc2)c(O)c1)Cc1ccc(N(C)C)cc1 | 73.7 | 1.32 | 1.3 | 2.47 | > 500 | 6.21 | 95 | 77.6 | 13.7 | 57.5 | 4.2 | – | –
19 | CCN(CCCOc1ccc(C(=O)/C=C/c2ccc(N(C)C)cc2)c(O)c1)Cc1ccccc1OC | 98.1 | 3.56 | 1.5 | 0.63 | > 500 | 5.3 | 95.2 | 74.8 | 10.8 | 26.3 | 2.4 | – | –
